Measured values reported in ChEMBL document CHEMBL3244078, “Synthesis and antihypertensive activity of novel 3-hydrazino-5-phenyl-1,2,4-triazines” (J Med Chem, 1979).

Assays:
Rattus norvegicus [1] = test: Antihypertensive activity in spontaneously hypertensive rat assessed as drop in mean systolic blood pressure at 50 mg/kg, po after 4 hrs by tail cuff method relative to vehicle-treated control; format: functional, Artery
In short: (§1)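 Spontaneously hypertensive rats aged 12–16 weeks with systolic BP of 170 mmHg or greater, in groups of five. Dosed po as a solution or suspension in 0.25% methylcellulose at 5 mL/kg, with a second dose right after the 24-h reading. Tail-cuff systolic BP (capacitance transducer) was read predose as control, then at 4, 24, 28 and 48 h. Mean drop from predose; Student's t test, p < 0.05.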

Rattus norvegicus [2] = test: Antihypertensive activity in spontaneously hypertensive rat assessed as drop in mean systolic blood pressure at 50 mg/kg, po after 24 hrs by tail cuff method relative to vehicle-treated control; format: functional, Artery; in short: as §1
Rattus norvegicus [3] = test: Antihypertensive activity in spontaneously hypertensive rat assessed as drop in mean systolic blood pressure at 50 mg/kg, po followed by second dosing at 24 hrs measured after 28 hrs by tail cuff method relative to vehicle-treated control; format: functional, Artery; in short: as §1
Rattus norvegicus [4] = test: Antihypertensive activity in spontaneously hypertensive rat assessed as drop in mean systolic blood pressure at 50 mg/kg, po followed by second dosing at 24 hrs measured after 48 hrs by tail cuff method relative to vehicle-treated control; format: functional, Artery; in short: as §1
[5] = Toxicity in ip dosed CF-1 mouse after 48 hrs; conditions: in vivo
Rattus norvegicus [6] = test: Antihypertensive activity in spontaneously hypertensive rat assessed as drop in mean systolic blood pressure at 30 mg/kg, po after 4 hrs by tail cuff method relative to vehicle-treated control; format: functional, Artery
In short: (§2)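 Dose-response run of the primary SHR protocol: rats aged 12–16 weeks, systolic BP of 170 mmHg or greater, five per dose. Oral doses of 100, 30, 10 and 3 mg/kg in 0.25% methylcellulose, redosed immediately after the 24-h reading. Tail-cuff systolic BP read predose and at 4, 24, 28 and 48 h. Mean drop from predose; Student's t test, p < 0.05.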

Rattus norvegicus [7] = test: Antihypertensive activity in spontaneously hypertensive rat assessed as drop in mean systolic blood pressure at 30 mg/kg, po after 24 hrs by tail cuff method relative to vehicle-treated control; format: functional, Artery; in short: as §2
Rattus norvegicus [8] = test: Antihypertensive activity in spontaneously hypertensive rat assessed as drop in mean systolic blood pressure at 30 mg/kg, po followed by second dosing at 24 hrs measured after 28 hrs by tail cuff method relative to vehicle-treated control; format: functional, Artery; in short: as §2
Rattus norvegicus [9] = test: Antihypertensive activity in spontaneously hypertensive rat assessed as drop in mean systolic blood pressure at 30 mg/kg, po followed by second dosing at 24 hrs measured after 48 hrs by tail cuff method relative to vehicle-treated control; format: functional, Artery; in short: as §2
Rattus norvegicus [10] = test: Antihypertensive activity in spontaneously hypertensive rat assessed as drop in mean systolic blood pressure at 10 mg/kg, po after 4 hrs by tail cuff method relative to vehicle-treated control; format: functional, Artery; in short: as §2
Rattus norvegicus [11] = test: Antihypertensive activity in spontaneously hypertensive rat assessed as drop in mean systolic blood pressure at 10 mg/kg, po after 24 hrs by tail cuff method relative to vehicle-treated control; format: functional, Artery; in short: as §2
Rattus norvegicus [12] = test: Antihypertensive activity in spontaneously hypertensive rat assessed as drop in mean systolic blood pressure at 10 mg/kg, po followed by second dosing at 24 hrs measured after 28 hrs by tail cuff method relative to vehicle-treated control; format: functional, Artery; in short: as §2
Rattus norvegicus [13] = test: Antihypertensive activity in spontaneously hypertensive rat assessed as drop in mean systolic blood pressure at 10 mg/kg, po followed by second dosing at 24 hrs measured after 48 hrs by tail cuff method relative to vehicle-treated control; format: functional, Artery; in short: as §2
Rattus norvegicus [14] = test: Antihypertensive activity in spontaneously hypertensive rat assessed as mean heart rate at 30 mg/kg, po after 4 hrs by tail cuff method relative to vehicle-treated control; format: functional
In short: (§3)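 Heart rate by biotachometer in the SHR dose-response protocol: five rats per dose, oral doses of 100, 30, 10 and 3 mg/kg in 0.25% methylcellulose, second dose right after the 24-h reading. Mean heart rate recorded predose and at 4, 24, 28 and 48 h.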

Rattus norvegicus [15] = test: Antihypertensive activity in spontaneously hypertensive rat assessed as mean heart rate at 30 mg/kg, po after 24 hrs by tail cuff method relative to vehicle-treated control; format: functional; in short: as §3
Rattus norvegicus [16] = test: Antihypertensive activity in spontaneously hypertensive rat assessed as mean heart rate at 30 mg/kg, po followed by second dosing at 24 hrs measured after 28 hrs by tail cuff method relative to vehicle-treated control; format: functional; in short: as §3
Rattus norvegicus [17] = test: Antihypertensive activity in spontaneously hypertensive rat assessed as mean heart rate at 30 mg/kg, po followed by second dosing at 24 hrs measured after 48 hrs by tail cuff method relative to vehicle-treated control; format: functional; in short: as §3
Rattus norvegicus [18] = test: Antihypertensive activity in spontaneously hypertensive rat assessed as mean heart rate at 10 mg/kg, po after 4 hrs by tail cuff method relative to vehicle-treated control; format: functional; in short: as §3
Rattus norvegicus [19] = test: Antihypertensive activity in spontaneously hypertensive rat assessed as mean heart rate at 10 mg/kg, po after 24 hrs by tail cuff method relative to vehicle-treated control; format: functional; in short: as §3
Rattus norvegicus [20] = test: Antihypertensive activity in spontaneously hypertensive rat assessed as mean heart rate at 10 mg/kg, po followed by second dosing at 24 hrs measured after 28 hrs by tail cuff method relative to vehicle-treated control; format: functional; in short: as §3
Rattus norvegicus [21] = test: Antihypertensive activity in spontaneously hypertensive rat assessed as mean heart rate at 10 mg/kg, po followed by second dosing at 24 hrs measured after 48 hrs by tail cuff method relative to vehicle-treated control; format: functional; in short: as §3
Rattus norvegicus [22] = test: Antihypertensive activity in spontaneously hypertensive rat assessed as mean heart rate at 3 mg/kg, po after 4 hrs by tail cuff method relative to vehicle-treated control; format: functional; in short: as §3
Rattus norvegicus [23] = test: Antihypertensive activity in spontaneously hypertensive rat assessed as mean heart rate at 3 mg/kg, po after 24 hrs by tail cuff method relative to vehicle-treated control; format: functional; in short: as §3
Rattus norvegicus [24] = test: Antihypertensive activity in spontaneously hypertensive rat assessed as mean heart rate at 3 mg/kg, po followed by second dosing at 24 hrs measured after 28 hrs by tail cuff method relative to vehicle-treated control; format: functional; in short: as §3
Rattus norvegicus [25] = test: Antihypertensive activity in spontaneously hypertensive rat assessed as mean heart rate at 3 mg/kg, po followed by second dosing at 24 hrs measured after 48 hrs by tail cuff method relative to vehicle-treated control; format: functional; in short: as §3
Rattus norvegicus [26] = test: Antihypertensive activity in spontaneously hypertensive rat assessed as drop in mean systolic blood pressure at 100 mg/kg, po after 4 hrs by tail cuff method relative to vehicle-treated control; format: functional, Artery
Rattus norvegicus [27] = test: Antihypertensive activity in spontaneously hypertensive rat assessed as drop in mean systolic blood pressure at 100 mg/kg, po after 24 hrs by tail cuff method relative to vehicle-treated control; format: functional, Artery
Rattus norvegicus [28] = test: Antihypertensive activity in spontaneously hypertensive rat assessed as drop in mean systolic blood pressure at 100 mg/kg, po followed by second dosing at 24 hrs measured after 28 hrs by tail cuff method relative to vehicle-treated control; format: functional, Artery
Rattus norvegicus [29] = test: Antihypertensive activity in spontaneously hypertensive rat assessed as drop in mean systolic blood pressure at 100 mg/kg, po followed by second dosing at 24 hrs measured after 48 hrs by tail cuff method relative to vehicle-treated control; format: functional, Artery
Rattus norvegicus [30] = test: Antihypertensive activity in spontaneously hypertensive rat assessed as mean heart rate at 100 mg/kg, po after 4 hrs by tail cuff method relative to vehicle-treated control; format: functional; in short: as §3
Rattus norvegicus [31] = test: Antihypertensive activity in spontaneously hypertensive rat assessed as mean heart rate at 100 mg/kg, po after 24 hrs by tail cuff method relative to vehicle-treated control; format: functional; in short: as §3
Rattus norvegicus [32] = test: Antihypertensive activity in spontaneously hypertensive rat assessed as mean heart rate at 100 mg/kg, po followed by second dosing at 24 hrs measured after 28 hrs by tail cuff method relative to vehicle-treated control; format: functional; in short: as §3
Rattus norvegicus [33] = test: Antihypertensive activity in spontaneously hypertensive rat assessed as mean heart rate at 100 mg/kg, po followed by second dosing at 24 hrs measured after 48 hrs by tail cuff method relative to vehicle-treated control; format: functional; in short: as §3

## Br.NCC(=O)NNc1nncc(-c2ccccc2)n1.O
Rattus norvegicus [1]
  Activity: 41 mmHg
Rattus norvegicus [2]
  Activity: 35 mmHg
Rattus norvegicus [3]
  Activity: 105 mmHg
Rattus norvegicus [4]
  Activity: 91 mmHg
[5]
  LD50 at 48 h: 75 mg/kg

## NNc1nncc2ccccc12 [HYDRALAZINE]
[5]
  LD50 at 48 h: 100 mg/kg
Rattus norvegicus [6]
  Activity: 88 mmHg
Rattus norvegicus [7]
  Activity: 60 mmHg
Rattus norvegicus [8]
  Activity: 47 mmHg
Rattus norvegicus [9]
  Activity: 14 mmHg
Rattus norvegicus [10]
  Activity: 60 mmHg
Rattus norvegicus [11]
  Activity: 38 mmHg
Rattus norvegicus [12]
  Activity: 10 mmHg
Rattus norvegicus [13]
  Activity: 10 mmHg
Rattus norvegicus [14]
  Activity: 492 bpm
Rattus norvegicus [15]
  Activity: 480 bpm
Rattus norvegicus [16]
  Activity: 496 bpm
Rattus norvegicus [17]
  Activity: 448 bpm
Rattus norvegicus [18]
  Activity: 504 bpm
Rattus norvegicus [19]
  Activity: 468 bpm
Rattus norvegicus [20]
  Activity: 428 bpm
Rattus norvegicus [21]
  Activity: 448 bpm
Rattus norvegicus [22]
  Activity: 448 bpm
Rattus norvegicus [23]
  Activity: 392 bpm
Rattus norvegicus [24]
  Activity: 444 bpm
Rattus norvegicus [25]
  Activity: 432 bpm

## O=C(NNc1nncc(-c2ccc(Cl)c(Cl)c2)n1)C(F)(F)F
Rattus norvegicus [26]
  Activity: 30 mmHg
Rattus norvegicus [27]
  Activity: 29 mmHg
Rattus norvegicus [28]
  Activity: 35 mmHg
Rattus norvegicus [29]
  Activity: 25 mmHg
[5]
  LD50 at 48 h: > 300 mg/kg
Rattus norvegicus [6]
  Activity: 18 mmHg
Rattus norvegicus [7]
  Activity: 18 mmHg
Rattus norvegicus [8]
  Activity: 18 mmHg
Rattus norvegicus [9]
  Activity: 16 mmHg
Rattus norvegicus [10]
  Activity: 16 mmHg
Rattus norvegicus [11]
  Activity: 12 mmHg
Rattus norvegicus [12]
  Activity: 17 mmHg
Rattus norvegicus [13]
  Activity: 15 mmHg
Rattus norvegicus [30]
  Activity: 472 bpm
Rattus norvegicus [31]
  Activity: 462 bpm
Rattus norvegicus [32]
  Activity: 438 bpm
Rattus norvegicus [33]
  Activity: 438 bpm
Rattus norvegicus [14]
  Activity: 444 bpm
Rattus norvegicus [15]
  Activity: 438 bpm
Rattus norvegicus [16]
  Activity: 435 bpm
Rattus norvegicus [17]
  Activity: 426 bpm
Rattus norvegicus [18]
  Activity: 412 bpm
Rattus norvegicus [19]
  Activity: 438 bpm
Rattus norvegicus [20]
  Activity: 448 bpm
Rattus norvegicus [21]
  Activity: 400 bpm
Rattus norvegicus [22]
  Activity: 430 bpm
Rattus norvegicus [23]
  Activity: 424 bpm
Rattus norvegicus [24]
  Activity: 428 bpm
Rattus norvegicus [25]
  Activity: 424 bpm
